Results on seven compounds are retold here after ChEMBL document CHEMBL3228006, “Orally active esters of cephalosporin antibiotics. 3. Synthesis and biological properties of aminoacyloxymethyl esters of 7-[D(-)-mandelamido]-3-[[(1-methyl-1H-tetrazol-5-yl)thio]methyl]-3-cephem-4-carboxylic acid” (J Med Chem, 1979).

Data set [1] can be described thus: Chemical stability of the compound in phosphate buffer at pH 6 assessed as hydrolysis after 20 mins by paper electrophoresis analysis. The format is physicochemical. The note with it: for Stability: buffer, pH 6, 20 min; for degraded at 20 min: phosphate buffer, pH 6, read-out: Drug degradation. In a few lines:
(§1)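 Ester dissolved in buffer (pH 2.5, 4.5 or 6.0) at 37 °C; samples taken at 0, 20, 40, 60 min and run on paper electrophoresis strips at 400 V in 0.1 M pyridine-acetate buffer for 2 h, steamed, dried, spots seen under UV. Extent of hydrolysis estimated approximately by comparing visual UV zone intensity of ester versus parent acid.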

The next data set has as its system Blood. Nature of the data set: Drug metabolism in mouse assessed as cefamandole level in blood using Micrococcus luteus ATCC 9341 as detecting organism at 17 mg/kg, po by disk-plate microbiology assay. The format is ADME, organism-based. Further details: dose 17 mg/kg, route oral. The note with it: in vivo. Put shortly: (§2)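 Mice dosed orally at 17 mg/kg; cefamandole activity in blood or urine measured by disk-plate microbiological assay with Micrococcus luteus ATCC 9341 as detecting organism.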

The nature of data set [2]: Drug metabolism in mouse assessed as cefamandole level in urine using Micrococcus luteus ATCC 9341 as detecting organism at 17 mg/kg, po by disk-plate microbiology assay. The format is ADME, organism-based. Set-up: dose 17 mg/kg, route oral. The note with it: in vivo. In a few lines:
as §2

A short description of data set [3]: Chemical stability of the compound in phosphate buffer at pH 2.5 assessed as hydrolysis up to 60 mins by paper electrophoresis analysis. The note with it: pH 2.5, 1 h. The format is physicochemical. Put shortly:
as §1

A further data set has as its system Streptococcus pyogenes. Nature of the data set: Antibacterial activity against Streptococcus pyogenes C203 infected in po dosed Swiss mouse assessed as protection against bacterial infection administered 1 to 5 hrs after bacterial infection. The format is functional. Put shortly:
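Swiss white mice (13-15 g), groups of eight, infected ip with broth suspension of S. pyogenes C203 lethal to 100% of untreated mice in 24-48 h. Five groups per test received graduated oral doses at 1 and 5 h post-challenge. ED50 by Reed and Muench method from survivors at 7 days.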

Data set [4] in a line: Chemical stability of the compound in phosphate buffer at pH 4.5 assessed as hydrolysis up to 60 mins by paper electrophoresis analysis. The format is physicochemical. The following applies: pH 4.5, 1 h. Put shortly:
as §1

Data set [5] is described as follows: Drug metabolism in mouse assessed as cefamandole level in small intestine using Micrococcus luteus ATCC 9341 as detecting organism at 17 mg/kg, po by disk-plate microbiology assay. The format is ADME, organism-based. Set-up: dose 17 mg/kg, route oral. The following applies: in vivo.

In the case of `Cl.Cn1nnnc1SCC1=C(C(=O)OCOC(=O)CN)N2C(=O)[C@@H](NC(=O)[C@H](O)c3ccccc3)[C@H]2SC1`, the Stability result in data set [1] is reported as “Unstable”; in data set [3] it was “Stable”; in data set [4], “Unstable”. The Drug metabolism entry is given as “metabolite_notdetected” with Blood, “metabolite_notdetected” in data set [2] and “metabolite_detected” in data set [5]. For the same compound, the ED50 – broadly, the dose at which the effect has come halfway, by size or by number of responders – with Streptococcus pyogenes was found to be 20.4 mg/kg.
For `CC(C)[C@H](N)C(=O)OCOC(=O)C1=C(CSc2nnnn2C)CS[C@@H]2[C@H](NC(=O)[C@H](O)c3ccccc3)C(=O)N12.Cl`, the Stability result in data set [1] is listed as “Unstable”; in data set [3], “Stable”; in data set [4], “Unstable”. Besides, the Drug metabolism entry in the data set on Blood was “metabolite_notdetected”; in data set [2] it was “metabolite_notdetected”; in data set [5] it was “metabolite_detected”. For the same compound, in the data set with Streptococcus pyogenes, the ED50 came out at 14.3 mg/kg.
Turning to `CC(C)C[C@H](N)C(=O)OCOC(=O)C1=C(CSc2nnnn2C)CS[C@@H]2[C@H](NC(=O)[C@H](O)c3ccccc3)C(=O)N12.Cl`, the results for the Stability entry in data set [1], in data set [3] and in data set [4] were “Unstable”, “Stable” and “Unstable”, respectively. Moreover, the median effective dose (ED50) in the data set on Streptococcus pyogenes was 10.4 mg/kg.
As to `CC[C@H](C)[C@H](N)C(=O)OCOC(=O)C1=C(CSc2nnnn2C)CS[C@@H]2[C@H](NC(=O)[C@H](O)c3ccccc3)C(=O)N12.Cl`, the Stability entry was “Unstable” in data set [1], “Stable” in data set [3] and “Unstable” in data set [4]. For the same compound, the ED50 with Streptococcus pyogenes worked out at 8.6 mg/kg.
With `Cl.Cn1nnnc1SCC1=C(C(=O)OCOC(=O)[C@@H](N)Cc2ccccc2)N2C(=O)[C@@H](NC(=O)[C@H](O)c3ccccc3)[C@H]2SC1`, the degraded at 20 min in data set [1] is 50%. Also, the Stability result is recorded as “Stable” in data set [3] and “Unstable” in data set [4]. In addition, the ED50 in the data set with Streptococcus pyogenes is 15.3 mg/kg.
With `COC(=O)[C@H](N)CC(=O)OCOC(=O)C1=C(CSc2nnnn2C)CS[C@@H]2[C@H](NC(=O)[C@H](O)c3ccccc3)C(=O)N12.Cl`, in data set [1], the degraded at 20 min turned out to be 20%. Further, the Drug metabolism entry is reported as “metabolite_notdetected” in the data set with Blood, “metabolite_notdetected” in data set [2] and “metabolite_detected” in data set [5]. For the same compound, the Stability entry in data set [3] is “Stable”; in data set [4], “Unstable”. In the data set on Streptococcus pyogenes, the ED50 worked out at 25.2 mg/kg.
Consider `Cn1nnnc1SCC1=C(C(=O)[O-])N2C(=O)[C@@H](NC(=O)[C@H](O)c3ccccc3)[C@H]2SC1.[Li+]`, for which the ED50 with Streptococcus pyogenes is 12 mg/kg.
